Source: ChEMBL document CHEMBL5678799 (Biochem J, 2009)
Active and inactive are the calls of the source. No cut-off for these calls is given here.

How the values were obtained:
[1] = biological target: CDK2/Cyclin A2 (Homo sapiens) (UniProt P24941+P20248); assay: Inhibition of recombinant human N-terminal GST-tagged CDK2 (2 to 298 residues)/N-terminal GST-tagged Cyclin A2 (171 to 432 residues) expressed in Escherichia coli assessed as remaining activity at 1 uM using YSPTSPSYSPTSPSYSPTSPKKK as substrate incubated for 30 mins in presence of [gamma-33P]ATP by filter binding method relative to control
In short: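 Incubations ran robotically for 30 min at room temperature (21 °C) under linear conditions. Results are percent activity remaining versus controls without compound, as the mean of triplicates ± S.D.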

[2] = biological target: Homeodomain-interacting protein kinase 2 (Homo sapiens) (UniProt Q9H2X6); assay: Inhibition of recombinant human N-terminal GST-tagged HIPK2 (165 to 564 residues) expressed in Escherichia coli assessed as remaining activity at 1 uM using MBP as substrate incubated for 30 mins in presence of [gamma-33P]ATP by filter binding method relative to control
In short: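 Radiometric kinase panel run robotically at room temperature (21 °C) for 30 min, linear in time and enzyme. […] Activity is expressed as percent of control without compound, from triplicate determinations ± S.D.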

[3] = biological target: Myosin light chain kinase (Homo sapiens) (UniProt Q32MK0); assay: Inhibition of MLCK (unknown origin) assessed as remaining activity at 1 uM relative to control
In short: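 Profiling-centre panel assay performed robotically at 21 °C for 30 min, linear with time and enzyme. […] Values are percent of compound-free control activity, the mean of triplicates ± S.D.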

[4] = biological target: Serine/threonine-protein kinase 3 (Homo sapiens) (UniProt Q13188); assay: Inhibition of recombinant human N-terminal GST-tagged MST2 (2 to 491 residues) expressed in baculovirus infected Sf21 cells assessed as remaining activity at 1 uM using MBP as substrate incubated for 30 mins in presence of [gamma-33P]ATP by filter binding method relative to control
In short: (§1)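 Panel assays were run for 30 min at 21 °C, within the linear range for time and enzyme. […] Results are percent activity remaining relative to compound-free control, averaged from triplicate ± S.D.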

[5] = biological target: Serine/threonine-protein kinase Nek6 (Homo sapiens) (UniProt Q9HC98); assay: Inhibition of recombinant human His6-tagged NEK6 (8 to 313 residues) expressed in baculovirus infected Sf21 cells assessed as remaining activity at 1 uM using FLAKSFGSPNRAYKK as substrate incubated for 30 mins in presence of [gamma-33P]ATP by filter binding method relative to control
In short: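 Run robotically for 30 min at 21 °C under linear conditions. Compound at 1 or 10 µM. Percentage activity remaining versus control without compound, triplicate mean ± S.D.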

[6] = biological target: Vascular endothelial growth factor receptor 1 (Homo sapiens) (UniProt P17948); assay: Inhibition of recombinant human N-terminal GST-tagged VEGFR1 (784 to 1338 residues) expressed in baculovirus infected Sf21 cells assessed as remaining activity at 1 uM using KKKSPGEYVNIEFG as substrate incubated for 30 mins in presence of [gamma-33P]ATP by filter binding assay relative to control; in short: as §1
[7] = biological target: Glycogen synthase kinase-3 beta (Homo sapiens) (UniProt P49841); assay: Inhibition of recombinant human His6-tagged GSK3beta (2 to 420 residues) expressed in baculovirus infected Sf21 cells assessed as remaining activity at 10 uM using phospho-GS2 peptide as substrate incubated for 30 mins in presence of [gamma-33P]ATP by filter binding method relative to control
In short: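 Radiometric kinase panel run robotically at 21 °C for 30 min, linear in time and enzyme. […] Activity expressed as percentage of control without inhibitor; triplicate determinations.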

[8] = biological target: Serine/threonine-protein kinase N2 (Homo sapiens) (UniProt Q16513); assay: Inhibition of recombinant N-terminal His6/FLAG-tagged human PRK2 (501 to 984 residues) expressed in baculovirus infected Sf21 cells assessed as remaining activity at 10 uM using S6 peptide as substrate incubated for 30 mins in presence of [gamma-33P]ATP by filter binding method relative to control
In short: (§2)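 Kinase panel run robotically at 21 °C for 30 min, linear in time and enzyme. […] Compound tested at 1 or 10 µM. Activity given as percentage of incubations without compound, mean of triplicates ± S.D.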

[9] = biological target: Proto-oncogene tyrosine-protein kinase Src (Homo sapiens) (UniProt P12931); assay: Inhibition of recombinant human N-terminal His6-tagged SRC (1 to 536 residues) expressed in baculovirus infected Sf21 cells assessed as remaining activity at 10 uM using KVEKIGEGTYGVVYK as substrate incubated for 30 mins in presence of [gamma-33P]ATP by filter binding assay relative to control
[10] = biological target: Dual specificity mitogen-activated protein kinase kinase 1 (Homo sapiens) (UniProt Q02750); assay: Inhibition of recombinant human MKK1 (2 to 393 residues) expressed in Escherichia coli at 10 uM using MBP as substrate incubated for 30 mins in presence of [gamma-33P]ATP by filter binding method relative to control; in short: as §2
Homo sapiens = species: Homo sapiens; assay: Inhibition of choline kinase (unknown origin) assessed as remaining activity at 1 uM using choline as substrate incubated for 30 mins in presence of ATP by Kinase Glo assay relative to control
In short: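 Choline kinase assayed with 1 mM choline, 1 μM ATP in 25 mM glycine/NaOH pH 8.5, 67 mM KCl, 5 mM MgCl2, 1 mM DTT, 30 min at room temperature. Stopped with Kinase-Glo Plus, luminescence read after 10 min. Activity relative to control, triplicate.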

[11] = biological target: Sphingosine kinase 2 (Homo sapiens) (UniProt Q9NRA0); assay: Inhibition of SPHK2 (unknown origin) assessed as remaining activity at 1 uM using sphingosine as substrate incubated for 30 mins in presence of ATP relative to control
In short: (§3)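 SPHK2 reaction: 10 μM sphingosine, 1 μM ATP, 50 mM Tris/HCl pH 7.5, 200 mM KCl, 5 mM MgCl2, 1 mM EGTA, 1 mM DTT, 30 min at room temperature. Kinase-Glo Plus luminescence read-out. Percentage of control activity, triplicate.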

[12] = biological target: Sphingosine kinase 2 (Homo sapiens) (UniProt Q9NRA0); assay: Inhibition of SPHK2 (unknown origin) assessed as remaining activity at 10 uM using sphingosine as substrate incubated for 30 mins in presence of ATP relative to control; in short: as §3
MEF = assay: Inhibition of mTORC2 in serum starved sin1 knockout MEF cells assessed as reduction IGF1-stimulated AKT phosphorylation at Thr308 residue at 100 to 1000 nM incubated for 20 mins by immunoblot analysis; type: cell-based; details: Mus musculus, dose 100-1000 nM
In short: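 Serum withdrawn 16 h. Inhibitor or vehicle given 30 min before stimulation with 50 ng/ml IGF-1 for 20 min. Lysed in Tris lysis buffer and immunoblotted for Akt Thr308 phosphorylation with ECL detection. Applies to HEK-293 and to wild-type, Rictor, Sin1 or mLST8 knockout MEFs. Three independent experiments.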

mTORC1 (Homo sapiens) [13] = biological target: T1, mTORC1 (Homo sapiens) (UniProt P42345+Q8N122+Q9BVC4); details: HEK293, dose 30.0 nM, time 30.0 min
mTORC1 (Homo sapiens) [14] = biological target: T1, mTORC1 (Homo sapiens); details: HEK293, dose 30-1000 nM, time 30.0 min

T1 sequence (Q8N122 whole entry, looked up, other chains not shown): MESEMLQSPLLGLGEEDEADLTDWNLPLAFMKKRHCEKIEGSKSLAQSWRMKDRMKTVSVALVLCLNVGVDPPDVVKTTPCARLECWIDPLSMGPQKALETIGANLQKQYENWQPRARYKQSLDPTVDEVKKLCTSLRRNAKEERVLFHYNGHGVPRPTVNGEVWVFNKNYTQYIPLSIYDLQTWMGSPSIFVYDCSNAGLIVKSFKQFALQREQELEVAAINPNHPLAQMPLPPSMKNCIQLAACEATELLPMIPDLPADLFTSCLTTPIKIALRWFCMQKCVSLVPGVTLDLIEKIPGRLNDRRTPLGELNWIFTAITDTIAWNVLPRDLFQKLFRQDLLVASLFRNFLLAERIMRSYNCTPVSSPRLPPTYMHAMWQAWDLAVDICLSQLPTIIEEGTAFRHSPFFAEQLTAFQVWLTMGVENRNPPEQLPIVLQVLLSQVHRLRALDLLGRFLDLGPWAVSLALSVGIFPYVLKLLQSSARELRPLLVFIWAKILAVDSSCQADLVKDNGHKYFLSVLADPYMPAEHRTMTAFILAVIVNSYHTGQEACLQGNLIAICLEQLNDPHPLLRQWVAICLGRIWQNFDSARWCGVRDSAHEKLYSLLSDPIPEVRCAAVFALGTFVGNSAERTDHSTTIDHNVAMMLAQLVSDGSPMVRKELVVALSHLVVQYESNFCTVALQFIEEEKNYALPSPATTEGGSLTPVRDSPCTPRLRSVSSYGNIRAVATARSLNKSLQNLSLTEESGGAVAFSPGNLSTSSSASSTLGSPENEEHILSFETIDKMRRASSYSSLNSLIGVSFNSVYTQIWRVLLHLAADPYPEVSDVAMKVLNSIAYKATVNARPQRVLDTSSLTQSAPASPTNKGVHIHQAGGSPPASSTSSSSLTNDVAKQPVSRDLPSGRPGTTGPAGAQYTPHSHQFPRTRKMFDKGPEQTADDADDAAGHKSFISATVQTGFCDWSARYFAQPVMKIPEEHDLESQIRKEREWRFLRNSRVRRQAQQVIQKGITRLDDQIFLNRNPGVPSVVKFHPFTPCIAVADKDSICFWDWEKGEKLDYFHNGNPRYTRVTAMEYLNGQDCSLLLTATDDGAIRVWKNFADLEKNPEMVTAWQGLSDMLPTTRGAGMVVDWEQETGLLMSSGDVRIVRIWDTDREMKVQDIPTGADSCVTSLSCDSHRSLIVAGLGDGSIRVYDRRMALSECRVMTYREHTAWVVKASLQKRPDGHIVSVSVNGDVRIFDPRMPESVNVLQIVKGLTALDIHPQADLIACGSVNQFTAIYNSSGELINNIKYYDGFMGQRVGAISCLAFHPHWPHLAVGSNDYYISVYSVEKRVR
T1 sequence (Q9BVC4 whole entry, looked up, other chains not shown): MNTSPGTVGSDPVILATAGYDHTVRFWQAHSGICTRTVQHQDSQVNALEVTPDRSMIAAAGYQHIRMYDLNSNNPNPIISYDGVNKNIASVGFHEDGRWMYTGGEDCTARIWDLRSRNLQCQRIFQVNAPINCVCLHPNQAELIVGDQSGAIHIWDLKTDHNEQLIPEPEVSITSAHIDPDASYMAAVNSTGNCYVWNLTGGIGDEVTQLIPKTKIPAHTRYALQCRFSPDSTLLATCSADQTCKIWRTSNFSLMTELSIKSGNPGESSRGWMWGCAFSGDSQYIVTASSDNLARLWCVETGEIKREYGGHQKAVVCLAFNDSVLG
Sphingosine kinase 2 (Homo sapiens), sequence (Q9NRA0 whole entry): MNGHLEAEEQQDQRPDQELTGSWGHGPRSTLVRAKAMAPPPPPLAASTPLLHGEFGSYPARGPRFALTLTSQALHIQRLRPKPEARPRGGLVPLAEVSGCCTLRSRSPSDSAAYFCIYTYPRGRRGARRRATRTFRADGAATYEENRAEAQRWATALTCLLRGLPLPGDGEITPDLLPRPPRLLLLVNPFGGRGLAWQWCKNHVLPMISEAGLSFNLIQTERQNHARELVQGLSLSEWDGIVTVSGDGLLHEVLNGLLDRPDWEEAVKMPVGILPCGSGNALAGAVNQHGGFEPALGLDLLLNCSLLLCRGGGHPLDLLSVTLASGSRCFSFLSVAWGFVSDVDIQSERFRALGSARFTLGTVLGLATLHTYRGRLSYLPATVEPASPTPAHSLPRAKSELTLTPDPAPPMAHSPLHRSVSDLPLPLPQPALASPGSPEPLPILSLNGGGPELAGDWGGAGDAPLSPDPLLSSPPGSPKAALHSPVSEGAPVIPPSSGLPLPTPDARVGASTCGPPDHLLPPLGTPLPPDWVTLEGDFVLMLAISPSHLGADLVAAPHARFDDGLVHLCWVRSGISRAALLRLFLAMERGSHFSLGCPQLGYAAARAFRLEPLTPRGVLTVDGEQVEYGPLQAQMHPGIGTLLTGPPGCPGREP
Vascular endothelial growth factor receptor 1 (Homo sapiens), sequence (P17948 whole entry, the tested form may be a part): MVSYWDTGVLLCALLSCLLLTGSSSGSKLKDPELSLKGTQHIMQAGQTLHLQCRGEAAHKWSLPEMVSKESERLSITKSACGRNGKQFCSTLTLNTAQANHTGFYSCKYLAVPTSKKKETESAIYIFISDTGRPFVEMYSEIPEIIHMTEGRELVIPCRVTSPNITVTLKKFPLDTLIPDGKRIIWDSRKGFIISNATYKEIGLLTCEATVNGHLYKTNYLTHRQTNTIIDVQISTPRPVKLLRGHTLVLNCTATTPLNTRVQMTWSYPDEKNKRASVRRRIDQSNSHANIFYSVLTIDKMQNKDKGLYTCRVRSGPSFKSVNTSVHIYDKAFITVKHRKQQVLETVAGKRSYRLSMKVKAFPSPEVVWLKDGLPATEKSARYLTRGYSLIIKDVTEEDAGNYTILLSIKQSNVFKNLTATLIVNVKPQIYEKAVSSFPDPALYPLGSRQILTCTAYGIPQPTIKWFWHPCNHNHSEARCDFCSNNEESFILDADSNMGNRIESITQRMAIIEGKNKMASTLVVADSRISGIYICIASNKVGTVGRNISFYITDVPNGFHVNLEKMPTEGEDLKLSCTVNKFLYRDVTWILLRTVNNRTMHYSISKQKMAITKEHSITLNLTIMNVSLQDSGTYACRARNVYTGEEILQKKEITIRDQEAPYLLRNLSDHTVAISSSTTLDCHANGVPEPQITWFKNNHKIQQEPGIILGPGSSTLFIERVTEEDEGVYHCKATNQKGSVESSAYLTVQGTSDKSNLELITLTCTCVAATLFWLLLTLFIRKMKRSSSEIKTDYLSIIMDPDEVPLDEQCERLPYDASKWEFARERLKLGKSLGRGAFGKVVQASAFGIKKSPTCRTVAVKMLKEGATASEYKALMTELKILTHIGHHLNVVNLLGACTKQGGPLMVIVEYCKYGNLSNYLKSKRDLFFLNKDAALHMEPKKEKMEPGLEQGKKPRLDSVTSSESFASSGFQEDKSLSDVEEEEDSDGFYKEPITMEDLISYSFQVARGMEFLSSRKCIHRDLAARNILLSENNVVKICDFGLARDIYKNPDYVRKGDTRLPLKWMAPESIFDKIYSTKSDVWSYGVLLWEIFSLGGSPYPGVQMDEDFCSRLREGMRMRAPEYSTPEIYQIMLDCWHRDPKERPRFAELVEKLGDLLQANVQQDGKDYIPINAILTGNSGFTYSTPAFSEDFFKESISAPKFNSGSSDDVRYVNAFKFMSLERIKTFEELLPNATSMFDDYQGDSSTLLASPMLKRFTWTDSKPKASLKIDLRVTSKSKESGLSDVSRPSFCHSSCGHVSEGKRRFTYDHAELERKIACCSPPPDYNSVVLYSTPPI
Proto-oncogene tyrosine-protein kinase Src (Homo sapiens), sequence (P12931 2-536 limits assumed): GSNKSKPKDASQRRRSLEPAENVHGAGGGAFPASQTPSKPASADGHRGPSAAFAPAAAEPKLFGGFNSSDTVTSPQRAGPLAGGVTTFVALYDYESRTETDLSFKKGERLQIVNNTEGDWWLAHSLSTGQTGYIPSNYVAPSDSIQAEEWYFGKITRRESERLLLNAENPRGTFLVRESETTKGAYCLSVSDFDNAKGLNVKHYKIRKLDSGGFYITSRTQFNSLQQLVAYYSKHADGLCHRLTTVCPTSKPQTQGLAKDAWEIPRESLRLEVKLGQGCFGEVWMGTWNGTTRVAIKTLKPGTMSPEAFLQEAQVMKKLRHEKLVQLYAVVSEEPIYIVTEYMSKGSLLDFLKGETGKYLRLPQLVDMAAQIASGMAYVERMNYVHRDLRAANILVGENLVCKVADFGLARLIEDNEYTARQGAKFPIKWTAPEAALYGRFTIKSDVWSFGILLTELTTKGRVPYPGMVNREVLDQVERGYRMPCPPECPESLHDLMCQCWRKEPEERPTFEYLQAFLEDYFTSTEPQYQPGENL
Glycogen synthase kinase-3 beta (Homo sapiens), sequence (P49841 whole entry, looked up, the tested form may be a part): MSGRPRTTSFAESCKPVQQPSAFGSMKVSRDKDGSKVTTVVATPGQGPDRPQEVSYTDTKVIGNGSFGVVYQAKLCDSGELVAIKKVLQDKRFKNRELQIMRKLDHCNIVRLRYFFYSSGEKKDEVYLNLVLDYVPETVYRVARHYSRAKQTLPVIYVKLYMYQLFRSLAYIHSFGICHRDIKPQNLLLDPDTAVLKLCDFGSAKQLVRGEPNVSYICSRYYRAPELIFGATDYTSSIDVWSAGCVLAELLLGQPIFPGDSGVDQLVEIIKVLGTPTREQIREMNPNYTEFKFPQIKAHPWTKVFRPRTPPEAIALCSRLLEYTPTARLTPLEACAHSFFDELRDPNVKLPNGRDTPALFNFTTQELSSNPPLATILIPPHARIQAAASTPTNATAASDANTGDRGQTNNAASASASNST
Dual specificity mitogen-activated protein kinase kinase 1 (Homo sapiens), sequence (Q02750 whole entry, the tested form may be a part): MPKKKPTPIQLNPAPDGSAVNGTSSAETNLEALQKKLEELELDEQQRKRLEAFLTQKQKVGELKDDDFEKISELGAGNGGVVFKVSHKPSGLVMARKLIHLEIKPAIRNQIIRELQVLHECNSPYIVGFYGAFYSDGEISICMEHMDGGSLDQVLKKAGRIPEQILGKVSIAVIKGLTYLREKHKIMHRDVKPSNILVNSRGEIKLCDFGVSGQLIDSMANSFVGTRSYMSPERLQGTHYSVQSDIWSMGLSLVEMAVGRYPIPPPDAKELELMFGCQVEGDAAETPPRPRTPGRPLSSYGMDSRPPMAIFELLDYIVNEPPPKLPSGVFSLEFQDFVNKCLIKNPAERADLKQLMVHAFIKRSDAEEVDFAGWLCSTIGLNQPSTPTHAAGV

With `COc1ccc(-c2ccc3c(N4CCOCC4)nc(N4C[C@@H](C)O[C@@H](C)C4)nc3n2)cc1CO` [Ku-0063794] the Activity [1] was 89%, the Activity [2] was 89% and the Activity [3] was 82%. It also gave an Activity [4] of 81%, an Activity [5] of 74% and an Activity [6] of 92%. The Activity [7] was 91%, the Activity [8] was 105% and the Activity [9] was 86%. The inhibition [10] was 55%, the Activity (Homo sapiens) was 102% and the Activity [11] was 119%. The Activity [12] was 116%, the inhibition (MEF) was “Active” and the inhibition (mTORC1 (Homo sapiens) [13]) was “Active”. For the same compound, the inhibition (mTORC1 (Homo sapiens) [14]) was “Active”.
